Active and inactive are the calls of the source. The rule behind the calls is not given here.
Legend:
[1] = Cytotoxicty against mouse J774.A1 cells assessed as cell viability at 12.5 uM incubated for 24 hrs by resazurin dye based assay (reference value: 100 %); conditions: read-out: Activity
Procedure, shortened: (§1)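 J774A.1 macrophages grown in DMEM with 10% FBS and 0.1% gentamycin, seeded at 1×10^5 cells/well. Exposed to compounds at 0, 12.5, 25, 50 or 100 μM for 24 h. Resazurin (10 μg/ml) added for 3 h, then fluorescence read. Run in triplicate. Viability given as percent of 0.2% DMSO-treated cells.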

Plasmodium berghei [2] = assay: Antimalarial activity against Plasmodium berghei NK65 infected in mouse assessed as parasite growth at 25 mg/kg, po administered for 3 days and measured on day 5 Giemsa staining based assay relative to control; assay type: functional; conditions: time 5 day
Procedure, shortened: (§2)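 P. berghei NK65 kept by weekly blood passage in mice. Mice inoculated i.p. with 1×10^6 infected erythrocytes, randomized after about 24 h into groups of five. Oral dosing once daily for three days, vehicle 3% DMSO in RPMI. Test compounds given at 25 mg/kg, CQ control at 20 mg/kg. Parasitemia read on Giemsa-stained thin smears on days 5 and 7 and expressed relative to untreated mice.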

[3] = Selectivity index, ratio of MDL50 for monkey BGM cells to IC50 for Plasmodium falciparum CQR (W2 clone) infected in human Erythrocyte; assay type: toxicity
Procedure, shortened: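 SI calculated as MLD50 in BGM cells (neutral red, 24 h) divided by IC50 against P. falciparum W2 (SYBR, 48 h).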

Plasmodium falciparum = assay: Antimalarial activity against Plasmodium falciparum CQR (W2 clone) infected in human erythrocyte assessed as reduction in parasite growth incubated for 48 hrs by SYBR assay; assay type: functional, organism-based
Procedure, shortened: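 W2 parasites cultured in A+ human erythrocytes in RPMI 1640 with ALBUMAX II, candle jar, 37 °C. Rings synchronized with sorbitol, then exposed to serial dilutions at 0.5% parasitemia and 2% hematocrit for 48 h at 37 °C. Lysis buffer with SYBR Safe, 30 min in the dark, fluorescence read at ex 485 nm. IC50 from sigmoid curve fit against drug-free control.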

[4] = Cytotoxicty against mouse J774.A1 cells assessed as cell viability at 100 uM incubated for 24 hrs by resazurin dye based assay (reference value: 100 %); conditions: read-out: Activity; procedure, shortened: as §1
[5] = Cytotoxicty against mouse J774.A1 cells assessed as cell viability at 50 uM incubated for 24 hrs by resazurin dye based assay (reference value: 100 %); conditions: read-out: Activity; procedure, shortened: as §1
[6] = Cytotoxicty against mouse J774.A1 cells assessed as cell viability at 25 uM incubated for 24 hrs by resazurin dye based assay (reference value: 100 %); conditions: read-out: Activity; procedure, shortened: as §1
Plasmodium berghei [7] = assay: Antimalarial activity against Plasmodium berghei NK65 infected in mouse assessed as increase in mouse survival rate at 25 mg/kg, po administered for 3 days and observed for 7 days; assay type: functional, organism-based; conditions: time 7.0 day
[8] = Cytotoxicity against monkey BGM cells assessed as reduction in cell viability incubated for 24 hrs by neutral red dye based assay; conditions: chlorocebus aethiops, read-out: MDL50
Procedure, shortened: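 BGM monkey kidney cells grown in RPMI 1640 with 10% heat-inactivated fetal serum and gentamicin, 5% CO2, 37 °C. Cells allowed to adhere for 24 h, then exposed to compounds at 1000–1 μg/mL for 24 h. Neutral red uptake for 3 h, formaldehyde/CaCl2 fix, alcohol-acetic acid elution, absorbance at 540 nm. Viability taken as percent of untreated cells after background subtraction. MLD50 derived from this.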

Plasmodium berghei [9] = assay: Antimalarial activity against Plasmodium berghei NK65 infected in mouse assessed as parasite growth at 25 mg/kg, po administered for 3 days and measured on day 7 Giemsa staining based assay; assay type: functional; conditions: time 7 day; procedure, shortened: as §2
J774.A1 [10] = assay: Inhibition of LPS-induced NO production in mouse J774.A1 cells incubated for 24 hrs by Griess reagent based assay; assay type: functional, cell-based; conditions: dose microM 0.5-25, time 24.0 hrs
Procedure, shortened: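 Compounds made as 10 mM DMSO stocks and diluted in medium. J774A.1 cells pre-incubated with compounds at 25 μM for screening, or 0.5–25 μM for dose-response, with dexamethasone 1 μM or 0.2% DMSO as controls. Stimulated with LPS 37.5 ng/ml plus IFNγ 25 U/ml for 24 h at 37 °C, 5% CO2. Supernatant nitrite measured by Griess at 540 nm. Triplicate, mean ± SEM.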

J774.A1 [11] = assay: Inhibition of LPS-induced TNFalpha production in mouse J774.A1 cells incubated for 24 hrs by ELISA; assay type: functional, cell-based; conditions: dose microM 0.5-25, time 24.0 hrs
Procedure, shortened: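 J774A.1 cells seeded at 2×10^6 cells/well. Pretreated with vehicle, dexamethasone 1 μM, or compounds at 0.5–25 μM. Stimulated with LPS 100 ng/ml for 24 h. Supernatants stored at −20 °C, then TNFα measured by sandwich ELISA in pg/mL. Triplicate, mean ± SEM.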

Plasmodium berghei [12] = assay: Antimalarial activity against Plasmodium berghei NK65 infected in mouse assessed as increase in mouse survival at 20 mg/kg, po administered for 3 days and observed for 7 days; assay type: functional, organism-based; conditions: time 7.0 day
Plasmodium berghei [13] = assay: Antimalarial activity against Plasmodium berghei NK65 infected in mouse assessed as parasite growth at 20 mg/kg, po administered for 3 days and measured on day 7 Giemsa staining based assay relative to control; assay type: functional; conditions: time 7 day; procedure, shortened: as §2
Plasmodium berghei [14] = assay: Antimalarial activity against Plasmodium berghei NK65 infected in mouse assessed as parasite growth at 20 mg/kg, po administered for 3 days and measured on day 5 Giemsa staining based assay relative to control; assay type: functional; conditions: time 5 day; procedure, shortened: as §2

| SMILES | viability at 24 h, 12.5 µM [1] | selectivity ratio [3] | IC50 (Plasmodium falciparum) | viability at 24 h, 100 µM [4] | viability at 24 h, 50 µM [5] | viability at 24 h, 25 µM [6] | CC50 at 24 h [8] | also measured |
| --- | --- | --- | --- | --- | --- | --- | --- | --- |
| CC(=O)Nc1ccccc1C(=O)C(=O)NCCCNc1ccnc2cc(Cl)ccc12 | 100% | > 400 | 0.2 µM | 67.6% | 89.1% | 100% | 91.7 µM | Activity (Plasmodium berghei [2]): 0%; Activity (Plasmodium berghei [7]): Active; Activity (Plasmodium berghei [9]): 15% |
| COc1cc(NC(C)CCCNC(=O)C(=O)c2cc(Cl)ccc2NC(C)=O)c2ncccc2c1 (stereo unspecified) | 100% | > 20 | 7.7 µM | 54.6% | 77.6% | 100% | 164 µM | – |
| CC(=O)Nc1ccc(C)cc1C(=O)C(=O)NCCCCNc1ccnc2cc(Cl)ccc12 | – | – | 0.84 µM | – | – | – | – | – |
| CC(=O)Nc1ccc(Cl)cc1C(=O)C(=O)NCCCNc1ccnc2cc(Cl)ccc12 | 100% | 258 | 0.12 µM | 10.7% | 82.7% | 100% | 30.9 µM | inhibition (J774.A1 [10]): Dose-dependent effect; Activity (Plasmodium berghei [2]): 0%; inhibition (J774.A1 [11]): Dose-dependent effect; Activity (Plasmodium berghei [7]): Active; Activity (Plasmodium berghei [9]): 0% |
| CC(=O)Nc1ccc(C)cc1C(=O)C(=O)NCCCNc1ccnc2cc(Cl)ccc12 | – | – | 0.22 µM | – | – | – | – | – |
| CCN(CC)CCCC(C)Nc1ccnc2cc(Cl)ccc12 (stereo unspecified) [CHLOROQUINE] | – | – | – | – | – | – | 457 µM | Activity (Plasmodium berghei [12]): Active; Activity (Plasmodium berghei [13]): 99%; Activity (Plasmodium berghei [14]): 99% |
| CC(=O)Nc1ccc(Cl)cc1C(F)(F)C(=O)NCCCNc1ccnc2cc(Cl)ccc12 | 100% | > 1300 | 0.5 µM | 10.4% | 87.5% | 95.5% | 654 µM | inhibition (J774.A1 [10]): Dose-dependent effect; inhibition (J774.A1 [11]): Dose-dependent effect |
| CC(=O)Nc1ccc(Br)cc1C(=O)C(=O)NCCCNc1ccnc2cc(Cl)ccc12 | – | 270 | 0.38 µM | – | – | – | 103 µM | – |
| CC(=O)Nc1ccccc1C(=O)C(=O)NCCNc1ccnc2cc(Cl)ccc12 | – | > 300 | 0.71 µM | – | – | – | 261 µM | – |
| CC(=O)Nc1ccccc1C(F)(F)C(=O)NCCCCNc1ccnc2cc(Cl)ccc12 | 100% | > 50 | 2.7 µM | 10.4% | 83.7% | 100% | 140 µM | – |
| COc1cc(NC(C)CCCNC(=O)C(=O)c2cc(Br)ccc2NC(C)=O)c2ncccc2c1 (stereo unspecified) | 100% | > 100 | 2.5 µM | 75.8% | 75.5% | 100% | 309 µM | – |
| CC(=O)Nc1ccc(C)cc1C(=O)C(=O)NCCNc1ccnc2cc(Cl)ccc12 | – | > 170 | 0.49 µM | – | – | – | > 84 µM | – |
| COc1cc(NC(C)CCCNC(=O)C(=O)c2cc(C)ccc2NC(C)=O)c2ncccc2c1 (stereo unspecified) | – | > 80 | 25.3 µM | – | – | – | > 2160 µM | – |
| COc1cc(NC(C)CCCNC(=O)C(=O)c2ccccc2NC(C)=O)c2ncccc2c1 (stereo unspecified) | – | – | 26.8 µM | – | – | – | – | – |
| COc1cc(NC(C)CCCNC(=O)C(F)(F)c2cc(Br)ccc2NC(C)=O)c2ncccc2c1 (stereo unspecified) | – | > 520 | 3.5 µM | – | – | – | > 1820 µM | – |
| CC(=O)Nc1ccc(Cl)cc1C(=O)C(=O)NCCCCNc1ccnc2cc(Cl)ccc12 | – | 29 | 3.18 µM | – | – | – | 91.1 µM | – |
| COc1cc(NC(C)CCCNC(=O)C(F)(F)c2cc(C)ccc2NC(C)=O)c2ncccc2c1 (stereo unspecified) | – | – | 20.7 µM | – | – | – | – | – |
| COc1cc(NC(C)CCCNC(=O)C(F)(F)c2ccccc2NC(C)=O)c2ncccc2c1 (stereo unspecified) | – | 4 | 25.5 µM | – | – | – | 113 µM | – |
| CC(=O)Nc1ccccc1C(F)(F)C(=O)NCCCNc1ccnc2cc(Cl)ccc12 | 100% | > 250 | 0.4 µM | 33.3% | 91.5% | 100% | 99 µM | – |
| CC(=O)Nc1ccccc1C(=O)C(=O)NCCCCNc1ccnc2cc(Cl)ccc12 | 98.4% | > 700 | 0.18 µM | 10.1% | 83.4% | 100% | 124 µM | Activity (Plasmodium berghei [2]): 0%; inhibition (J774.A1 [11]): inactive; Activity (Plasmodium berghei [9]): 2% |
| CC(=O)Nc1ccc(Cl)cc1C(=O)C(=O)NCCNc1ccnc2cc(Cl)ccc12 | – | 292 | 0.52 µM | – | – | – | 152 µM | – |

— ChEMBL document CHEMBL4699631, “Antimalarial and anti-inflammatory activities of new chloroquine and primaquine hybrids: Targeting the blockade of malaria parasite transmission” (Bioorg Med Chem, 2020)
